# Assays:
# Assay type in all cases: functional
# [1] = test system: NCI-H292; assay: Cytotoxicity against human NCI-H292 cells at 10 ug/mL after 72 hrs by MTT assay; settings: NCI-H292, 72 h, read-out: GI
# Summary of the method: (§1)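 MTT antiproliferative assay. Cells were diluted to 10⁵ cells/mL in 96-well plates and preincubated for 24 h at 37 °C in humid 5% CO₂. Compounds or vincristine (reference) were then added. Formazan was dissolved and OD read at 540 nm, compared with medium-only control cells. Run in triplicate.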
# [2] = test system: Enterococcus faecalis; assay: Antimicrobial activity against Enterococcus faecalis UFPEDA 138 at 300 ug/disk after 24 hrs by disk diffusion method; settings: UFPEDA 138, 24 h, read-out: IZ
# Summary of the method: (§2)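 Preliminary screen by disk diffusion. Paper disks (6 mm) holding 300 µg of compound were placed on agar plates inoculated with a standardized microbial suspension. DMSO-only disks served as negative controls. A mean inhibition zone below 7 mm was scored as no sensitivity. Values are means, n = 3.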
# [3] = test system: Enterococcus faecalis; assay: Antimicrobial activity against multidrug-resistant Enterococcus faecalis H.C. 21752 isolate after 20 hrs by twofold serial dilution technique; settings: H.C. 21752, 20 h
# Summary of the method: (§3)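 Twofold serial dilution MIC in agar plates against Gram-positive strains and multidrug-resistant clinical isolates. Inoculum applied was 10⁵ CFU/plate. Plates with culture medium plus DMSO served as negative control. MIC was read after incubation at 35 °C for 20 h.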
# [4] = test system: Mycolicibacterium smegmatis; assay: Antimicrobial activity against Mycobacterium smegmatis UFPEDA 71 after 20 hrs by twofold serial dilution technique; settings: UFPEDA 71, 20 h
# Summary of the method: (§4)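 MIC was determined by twofold serial dilution. Bacteria were tested in plates at 10⁵ CFU/plate and read after 20 h. C. albicans was tested in tubes at 10³ CFU/tube and read after 48 h. All incubations were at 35 °C. Medium plus DMSO served as the negative control.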
# [5] = test system: HEp-2; assay: Cytotoxicity against human Hep2 cells at 5 ug/mL after 72 hrs by MTT assay; settings: HEp-2, 72 h, read-out: GI; summary of the method: as §1
# [6] = test system: Bacillus subtilis; assay: Antimicrobial activity against Bacillus subtilis UFPEDA 16 after 20 hrs by twofold serial dilution technique; settings: UFPEDA 16, 20 h; summary of the method: as §4
# [7] = test system: NCI-H292; assay: Cytotoxicity against human NCI-H292 cells at 1.25 ug/mL after 72 hrs by MTT assay; settings: NCI-H292, 72 h, read-out: GI; summary of the method: as §1
# [8] = test system: Staphylococcus aureus; assay: Antimicrobial activity against multidrug-resistant Staphylococcus aureus H.C. 21036 isolate after 20 hrs by twofold serial dilution technique; settings: H.C. 21036, 20 h; summary of the method: as §3
# [9] = test system: Candida albicans; assay: Antimicrobial activity against Candida albicans UFPEDA 1007 after 48 hrs by twofold serial dilution technique; settings: UFPEDA 1007, 48 h; summary of the method: as §4
# [10] = test system: Staphylococcus; assay: Antimicrobial activity against coagulase-negative Staphylococcus H.A.M. 338 isolate after 20 hrs by twofold serial dilution technique; settings: H.A.M. 338, 20 h; summary of the method: as §4
# [11] = test system: Staphylococcus aureus; assay: Antimicrobial activity against multidrug-resistant Staphylococcus aureus H.C. 20981 isolate after 20 hrs by twofold serial dilution technique; settings: H.C. 20981, 20 h; summary of the method: as §3
# [12] = test system: NCI-H292; assay: Cytotoxicity against human NCI-H292 cells at 2.5 ug/mL after 72 hrs by MTT assay; settings: NCI-H292, 72 h, read-out: GI; summary of the method: as §1
# [13] = test system: Staphylococcus aureus; assay: Antimicrobial activity against multidrug-resistant Staphylococcus aureus H.C. 20905 isolate after 20 hrs by twofold serial dilution technique; settings: H.C. 20905, 20 h; summary of the method: as §3
# [14] = test system: Enterococcus faecalis; assay: Antimicrobial activity against multidrug-resistant Enterococcus faecalis H.C. 24708 isolate after 20 hrs by twofold serial dilution technique; settings: H.C. 24708, 20 h; summary of the method: as §3
# [15] = test system: NCI-H292; assay: Cytotoxicity against human NCI-H292 cells at 5 ug/mL after 72 hrs by MTT assay; settings: NCI-H292, 72 h, read-out: GI; summary of the method: as §1
# [16] = test system: Staphylococcus aureus; assay: Antimicrobial activity against multidrug-resistant Staphylococcus aureus H.C. 20794 isolate after 20 hrs by twofold serial dilution technique; settings: H.C. 20794, 20 h; summary of the method: as §3
# [17] = test system: Mycolicibacterium smegmatis; assay: Antimicrobial activity against Mycobacterium smegmatis UFPEDA 71 at 300 ug/disk after 24 hrs by disk diffusion method; settings: UFPEDA 71, 24 h, read-out: IZ; summary of the method: as §2
# [18] = test system: Staphylococcus; assay: Antimicrobial activity against coagulase-negative Staphylococcus H.A.M. 278 isolate after 20 hrs by twofold serial dilution technique; settings: H.A.M. 278, 20 h; summary of the method: as §4
# [19] = test system: Escherichia coli; assay: Antimicrobial activity against Escherichia coli UFPEDA 224 at 300 ug/disk after 24 hrs by disk diffusion method; settings: UFPEDA 224, 24 h, read-out: IZ; summary of the method: as §2
# [20] = test system: Bacillus subtilis; assay: Antimicrobial activity against Bacillus subtilis UFPEDA 16 at 300 ug/disk after 24 hrs by disk diffusion method; settings: UFPEDA 16, 24 h, read-out: IZ; summary of the method: as §2
# [21] = test system: HEp-2; assay: Cytotoxicity against human Hep2 cells at 10 ug/mL after 72 hrs by MTT assay; settings: HEp-2, 72 h, read-out: GI; summary of the method: as §1
# [22] = test system: Enterococcus faecalis; assay: Antimicrobial activity against multidrug-resistant Enterococcus faecalis H.C. 24962 isolate after 20 hrs by twofold serial dilution technique; settings: H.C. 24962, 20 h; summary of the method: as §3
# [23] = test system: Staphylococcus aureus; assay: Antimicrobial activity against Staphylococcus aureus UFPEDA 01 after 20 hrs by twofold serial dilution technique; settings: UFPEDA 01, 20 h; summary of the method: as §3
# [24] = test system: Staphylococcus aureus; assay: Antimicrobial activity against multidrug-resistant Staphylococcus aureus H.C. 20489 isolate after 20 hrs by twofold serial dilution technique; settings: H.C. 20489, 20 h; summary of the method: as §3
# [25] = test system: Candida albicans; assay: Antimicrobial activity against Candida albicans UFPEDA 1007 at 300 ug/disk after 48 hrs by disk diffusion method; settings: UFPEDA 1007, 48 h, read-out: IZ; summary of the method: as §2
# [26] = test system: Micrococcus luteus; assay: Antimicrobial activity against Micrococcus luteus UFPEDA 06 after 20 hrs by twofold serial dilution technique; settings: UFPEDA 06, 20 h; summary of the method: as §4
# [27] = test system: Enterococcus faecalis; assay: Antimicrobial activity against Enterococcus faecalis UFPEDA 138 after 20 hrs by twofold serial dilution technique; settings: UFPEDA 138, 20 h; summary of the method: as §4
# [28] = test system: HEp-2; assay: Cytotoxicity against human Hep2 cells at 1.25 ug/mL after 72 hrs by MTT assay; settings: HEp-2, 72 h, read-out: GI; summary of the method: as §1
# [29] = test system: Pseudomonas aeruginosa; assay: Antimicrobial activity against Pseudomonas aeruginosa UFPEDA 39 at 300 ug/disk after 24 hrs by disk diffusion method; settings: UFPEDA 39, 24 h, read-out: IZ; summary of the method: as §2
# [30] = test system: Enterococcus faecalis; assay: Antimicrobial activity against multidrug-resistant Enterococcus faecalis H.C. 21944 isolate after 20 hrs by twofold serial dilution technique; settings: H.C. 21944, 20 h; summary of the method: as §3
# [31] = test system: HEp-2; assay: Cytotoxicity against human Hep2 cells at 2.5 ug/mL after 72 hrs by MTT assay; settings: HEp-2, 72 h, read-out: GI; summary of the method: as §1
# [32] = test system: Staphylococcus aureus; assay: Antimicrobial activity against Staphylococcus aureus UFPEDA 01 at 300 ug/disk after 24 hrs by disk diffusion method; settings: UFPEDA 01, 24 h, read-out: IZ; summary of the method: as §2
# [33] = test system: Serratia marcescens; assay: Antimicrobial activity against Serratia marcescens UFPEDA 398 at 300 ug/disk after 24 hrs by disk diffusion method; settings: UFPEDA 398, 24 h, read-out: IZ; summary of the method: as §2
# [34] = test system: Staphylococcus aureus; assay: Antimicrobial activity against multidrug-resistant Staphylococcus aureus H.C. 21141 isolate after 20 hrs by twofold serial dilution technique; settings: H.C. 21141, 20 h; summary of the method: as §3
# [35] = test system: Micrococcus luteus; assay: Antimicrobial activity against Micrococcus luteus UFPEDA 06 at 300 ug/disk after 24 hrs by disk diffusion method; settings: UFPEDA 06, 24 h, read-out: IZ; summary of the method: as §2
SMILES,zone of inhibition at 300 µg/disc [2] [mm],MIC [3] [µg/mL],MIC [4] [µg/mL],MIC [6] [µg/mL],MIC [8] [µg/mL],MIC [9] [µg/mL],MIC [10] [µg/mL],MIC [11] [µg/mL],MIC [13] [µg/mL],MIC [14] [µg/mL],MIC [16] [µg/mL],zone of inhibition at 300 µg/disc [17] [mm],MIC [18] [µg/mL],zone of inhibition at 300 µg/disc [19] [mm],zone of inhibition at 300 µg/disc [20] [mm],MIC [22] [µg/mL],MIC [23] [µg/mL],MIC [24] [µg/mL],zone of inhibition at 300 µg/disc [25] [mm],MIC [26] [µg/mL],also measured
O=C1NC(=S)/C(=C/c2ccc(F)cc2)S1,24,32,16,16,2,32,32,4,2,16,2,25,32,< 7,26,16,4,2,17,16,inhibition of growth at 10 µg/mL [1]: 38%; inhibition of growth at 5 µg/mL [5]: 20.6%; inhibition of growth at 1.25 µg/mL [7]: 7.32%; inhibition of growth at 2.5 µg/mL [12]: 17.5%; inhibition of growth at 5 µg/mL [15]: 31.6%; inhibition of growth at 10 µg/mL [21]: 30.1%; MIC [27]: 32 µg/mL; inhibition of growth at 1.25 µg/mL [28]: -10.8%; zone of inhibition at 300 µg/disc [29]: < 7 mm; MIC [30]: 32 µg/mL; inhibition of growth at 2.5 µg/mL [31]: -4.51%; zone of inhibition at 300 µg/disc [32]: 29 mm; zone of inhibition at 300 µg/disc [33]: < 7 mm; MIC [34]: 32 µg/mL; zone of inhibition at 300 µg/disc [35]: 29 mm
O=C1NC(=S)CS1,22,32,32,4,32,8,64,32,32,32,32,18,64,< 7,21,32,8,64,19,4,MIC [27]: 64 µg/mL; zone of inhibition at 300 µg/disc [29]: < 7 mm; MIC [30]: 32 µg/mL; zone of inhibition at 300 µg/disc [32]: 19 mm; zone of inhibition at 300 µg/disc [33]: < 7 mm; MIC [34]: 32 µg/mL; zone of inhibition at 300 µg/disc [35]: 26 mm
O=C1NC(=S)/C(=C/c2ccc(Cl)cc2)S1,17,16,32,16,2,64,4,2,2,16,2,20,4,< 7,22,16,4,2,12,32,inhibition of growth at 10 µg/mL [1]: 41.4%; inhibition of growth at 5 µg/mL [5]: 16.1%; inhibition of growth at 1.25 µg/mL [7]: 10%; inhibition of growth at 2.5 µg/mL [12]: 28.6%; inhibition of growth at 5 µg/mL [15]: 35.8%; inhibition of growth at 10 µg/mL [21]: 22.2%; MIC [27]: 32 µg/mL; inhibition of growth at 1.25 µg/mL [28]: 0.92%; zone of inhibition at 300 µg/disc [29]: < 7 mm; MIC [30]: 16 µg/mL; zone of inhibition at 300 µg/disc [32]: 27 mm; zone of inhibition at 300 µg/disc [33]: < 7 mm; MIC [34]: 8 µg/mL; zone of inhibition at 300 µg/disc [35]: 25 mm

# From ChEMBL document CHEMBL1158358, “Synthesis, antimicrobial and cytotoxic activities of some 5-arylidene-4-thioxo-thiazolidine-2-ones” (Eur J Med Chem, 2009)
